Results as given in ChEMBL document CHEMBL5154906, “Design of a Potent, Selective, and Brain-Penetrant Inhibitor of Wnt-Deactivating Enzyme Notum by Optimization of a Crystallographic Fragment Hit” (J Med Chem, 2022).
Each block holds one compound with its values, some of them ahead of it.

How the values were obtained:
[1] = target: T1, Palmitoleoyl-protein carboxylesterase NOTUM (Homo sapiens, UniProt Q6P988, C330S); test: Inhibition of human Notum (S81 to T451 residues) Cys330Ser mutant expressed in HEK293S cells using OPTS as substrate incubated for 40 mins by fluorescence based assay
[2] = target: T1, Palmitoleoyl-protein carboxylesterase NOTUM; test: Inhibition of human Notum (S81 to T451 residues) Cys330Ser mutant expressed in HEK293S cells at 10 uM using OPTS as substrate incubated for 40 mins by fluorescence based assay relative to control; assay type: cell-based
How it was run: (§1)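 Recombinant human Notum (81–451, Cys330Ser) was the enzyme and OPTS the carboxylesterase substrate. Values are percent inhibition at a single concentration, 10 μM or 100 μM.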

[3] = Metabolic stability in human liver microsomes assessed as intrinsic clearance; assay type: ADME, Microsome; settings: read-out: CLH
[4] = target: Glycogen synthase kinase-3 (Homo sapiens) (UniProt P49840+P49841); test: Inhibition of GSK3 (unknown origin) at 10 uM relative to control; assay type: protein assay
[5] = Metabolic stability in rat liver microsomes assessed as intrinsic clearance; assay type: ADME, Microsome; settings: read-out: CLH
[6] = target: Casein kinase I isoform alpha (Homo sapiens) (UniProt P48729); test: Inhibition of CK1 (unknown origin) at 10 uM relative to control
[7] = Toxicity in wild type mouse at 30 mg/kg, po administered twice daily for 7 days; settings: in vivo, 168 h
[8] = Metabolic stability in mouse liver microsomes assessed as intrinsic clearance; assay type: ADME, Microsome; settings: read-out: CLH
in vivo = settings: Sprague-Dawley, rat, brain, po, 10 mg/kg
[9] = Metabolic stability in dog liver microsomes assessed as intrinsic clearance; assay type: ADME, Canis lupus familiaris, Microsome; settings: read-out: CLH
[10] = Drug uptake in mouse assessed as brain concentration at 30 mg/kg, po administered twice daily for 7 days; assay type: ADME, organism-based; settings: in vivo, 168 h, time 7 day
How it was run: (§2)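 Mice received 30 mg/kg orally twice daily, at T = 0 and 9 h, in formulation A (DMSO 2% v/v + 10% v/v Solutol in 1× PBS, 98% v/v). Plasma and brain drug concentrations were followed over time.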

[11] = Toxicity in aged APP/PS1 mouse at 30 mg/kg, po administered twice daily for 7 days; settings: in vivo, 168 h
[12] = Drug uptake in mouse assessed as plasma concentration at 30 mg/kg, po administered twice daily for 7 days; assay type: ADME, organism-based; settings: in vivo, 168 h, time 7 day; how it was run: as §2
[13] = Metabolic stability in mouse hepatocyte assessed as intrinsic clearance measured per 10^6 cells; assay type: ADME, cell-based; settings: hepatocytes, read-out: CLH
[14] = target: T1, Palmitoleoyl-protein carboxylesterase NOTUM; test: Inhibition of human Notum (S81 to T451 residues) Cys330Ser mutant expressed in HEK293S cells at 100 uM using OPTS as substrate incubated for 40 mins by fluorescence based assay relative to control; assay type: cell-based; how it was run: as §1
[15] = Efflux ratio of apparent permeability from basolateral to apical side over apical to basolateral side in MDCK-MDR1 cells; settings: dog

T1 sequence (Q6P988 20-496 C330S limits assumed): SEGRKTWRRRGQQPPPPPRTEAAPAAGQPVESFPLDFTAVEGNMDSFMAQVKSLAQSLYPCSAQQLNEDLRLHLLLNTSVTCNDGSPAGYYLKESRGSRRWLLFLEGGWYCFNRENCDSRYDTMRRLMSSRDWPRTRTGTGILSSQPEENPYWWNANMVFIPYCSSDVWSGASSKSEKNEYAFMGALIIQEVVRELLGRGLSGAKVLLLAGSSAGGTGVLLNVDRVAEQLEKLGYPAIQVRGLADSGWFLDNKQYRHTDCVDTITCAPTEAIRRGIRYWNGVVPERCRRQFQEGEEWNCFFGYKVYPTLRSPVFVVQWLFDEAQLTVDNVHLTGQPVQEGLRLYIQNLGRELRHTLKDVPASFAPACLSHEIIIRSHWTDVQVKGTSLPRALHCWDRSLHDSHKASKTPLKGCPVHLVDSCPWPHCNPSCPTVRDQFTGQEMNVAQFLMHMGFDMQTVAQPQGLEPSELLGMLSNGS
Sequence of Glycogen synthase kinase-3 (Homo sapiens) (P49840 whole entry, looked up): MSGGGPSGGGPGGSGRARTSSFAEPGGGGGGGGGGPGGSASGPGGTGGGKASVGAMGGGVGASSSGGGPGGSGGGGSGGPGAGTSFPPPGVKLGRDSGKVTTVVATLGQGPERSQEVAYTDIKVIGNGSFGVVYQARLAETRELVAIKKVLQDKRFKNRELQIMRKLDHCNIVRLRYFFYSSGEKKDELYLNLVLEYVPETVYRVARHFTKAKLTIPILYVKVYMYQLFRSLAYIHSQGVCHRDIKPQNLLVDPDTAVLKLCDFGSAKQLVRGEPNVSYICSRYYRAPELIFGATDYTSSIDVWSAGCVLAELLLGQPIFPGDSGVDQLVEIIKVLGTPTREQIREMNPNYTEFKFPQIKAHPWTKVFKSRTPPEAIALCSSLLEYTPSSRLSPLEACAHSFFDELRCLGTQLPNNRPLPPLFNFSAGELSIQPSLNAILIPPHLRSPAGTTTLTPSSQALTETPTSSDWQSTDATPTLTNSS
Sequence of Glycogen synthase kinase-3 (Homo sapiens) (P49841 whole entry, looked up): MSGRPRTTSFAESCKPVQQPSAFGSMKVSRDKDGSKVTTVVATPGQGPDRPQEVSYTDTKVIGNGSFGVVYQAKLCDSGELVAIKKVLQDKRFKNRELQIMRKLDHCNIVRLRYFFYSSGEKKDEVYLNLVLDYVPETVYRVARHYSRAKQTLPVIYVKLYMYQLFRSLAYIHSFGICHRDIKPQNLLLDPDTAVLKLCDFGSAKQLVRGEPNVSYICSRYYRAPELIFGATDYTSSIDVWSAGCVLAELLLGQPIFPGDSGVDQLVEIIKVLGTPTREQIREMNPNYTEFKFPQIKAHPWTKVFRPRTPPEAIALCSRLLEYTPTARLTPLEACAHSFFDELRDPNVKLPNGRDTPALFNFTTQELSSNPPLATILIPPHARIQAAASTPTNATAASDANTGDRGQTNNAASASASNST
Sequence of Casein kinase I isoform alpha (Homo sapiens) (P48729 2-337 limits assumed): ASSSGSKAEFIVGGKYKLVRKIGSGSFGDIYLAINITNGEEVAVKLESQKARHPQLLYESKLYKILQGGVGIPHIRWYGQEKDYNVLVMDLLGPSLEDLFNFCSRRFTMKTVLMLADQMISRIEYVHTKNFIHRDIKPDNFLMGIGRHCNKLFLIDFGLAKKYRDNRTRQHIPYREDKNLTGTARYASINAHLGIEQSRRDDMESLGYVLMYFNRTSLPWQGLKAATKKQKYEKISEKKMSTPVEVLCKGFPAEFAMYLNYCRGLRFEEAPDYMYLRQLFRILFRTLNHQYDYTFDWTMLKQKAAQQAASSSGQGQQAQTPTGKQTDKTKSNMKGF

- IC50 [1]: 1 µM
SMILES: OCc1cn(-c2ccc(C(F)(F)F)c(Cl)c2)nn1

- inhibition at 10 µM [2]: 40%
SMILES: Cc1cccc(-n2cc(CO)nn2)c1

- IC50 [1]: 0.73 µM
SMILES: Cc1ccc(-n2cc(CO)nn2)cc1C

- IC50 [1]: 2.3 µM
SMILES: OCc1cn(-c2cccc(C(F)(F)F)c2)nn1

- IC50 [1]: 0.065 µM
SMILES: OCc1cn(-c2ccc(Cl)c(C(F)(F)F)c2)nn1

- microsomal CLint [3]: 12 µL/min/mg
- IC50 [1]: 0.5 µM
SMILES: OCc1cn(-c2ccc(Cl)c(Cl)c2)nn1

- IC50 [1]: 6.3 µM
SMILES: OCc1cn(-c2cccc(Cl)c2)nn1

- IC50 [1]: 8.8 µM
SMILES: OCc1cn(-c2ccc(C(F)(F)F)cc2)nn1

- IC50 [1]: 32 µM
SMILES: OCc1cn(-c2ccccc2Cl)nn1

- IC50 [1]: 64 µM
SMILES: OCc1cn(-c2ccccc2F)nn1

- inhibition at 100 µM [14]: 40%
SMILES: OCc1cn(-c2ccc(F)cc2)nn1

- IC50 [1]: 28 µM
SMILES: OCc1cn(-c2ccc3c(c2)OCO3)nn1

Further lines, the compound ahead of its results:

SMILES: OCc1cn(-c2ccc3c(c2)OCCO3)nn1
- IC50 [1]: 32 µM

SMILES: FC(F)(F)c1c(Cl)ccc(-n2ccnn2)c1Cl
- inhibition [4]: < 50%
- microsomal CLint [3]: 1.5 µL/min/mg
- microsomal CLint [5]: < 9.6 µL/min/mg
- inhibition [6]: < 50%
- Activity [7]: Non-Toxic
- microsomal CLint [8]: 3.2 µL/min/mg
- AUC(0-inf) (in vivo): 46100 ng·h/mL
- microsomal CLint [9]: 10.8 µL/min/mg
- Ct [10]: Active
- Activity [11]: Non-Toxic
- Cp [12]: Active
- hepatocyte CLint [13]: 19.4 µL/min/1e6 cells

SMILES: [2H]c1nnn(-c2ccc(Cl)c(C(F)(F)F)c2Cl)c1[2H]
- microsomal CLint [8]: 5.4 µL/min/mg

SMILES: OCc1cn(-c2ccc(Cl)cc2Cl)nn1
- IC50 [1]: 5.6 µM

SMILES: OCc1cn(-c2cc(Cl)cc(Cl)c2)nn1
- IC50 [1]: 2.4 µM

SMILES: OCc1cn(-c2ccc(Cl)c(C(F)(F)F)c2Cl)nn1
- microsomal CLint [3]: 1.7 µL/min/mg
- microsomal CLint [8]: 6.7 µL/min/mg
- hepatocyte CLint [13]: 48 µL/min/1e6 cells

SMILES: FC(F)(F)c1c(Cl)cnc(-n2ccnn2)c1Cl
- Ratio [15]: 2.5

SMILES: OCc1cn(-c2cc(Cl)ccc2Cl)nn1
- IC50 [1]: 23 µM

SMILES: OCc1cn(-c2cccc(Cl)c2Cl)nn1
- IC50 [1]: 5.1 µM
